# Measurements pooled from the literature.
# Each line is one published result; the experiments were not run side by side.
Structure (SMILES),system,conditions,endpoint,result
CN1CCCCC1Cn1cc(C(=O)c2cc([N+](=O)[O-])ccc2I)c2ccccc21 (racemic),"mouse, plasma","oral, 25 mg/kg",AUC,74 mg·min/L
Cc1cc(C)nc(Nc2ncc(C(=O)NCCc3c(C)[nH]c4ccccc34)cn2)c1,"C57BL/6 mouse, plasma","intraperitoneal, 4.4 mg/kg",AUC(0-inf),155 ng·h/mL
NCC(=O)Nc1ccc(-n2nc(C(F)(F)F)cc2-c2ccc3c(ccc4ccccc43)c2)cc1,"mouse, plasma","oral, 80 mg/kg, single dose",AUC(0-t),41400 ng·h/mL
C[C@]12CC[C@H](O)CC1=CC[C@@H]1[C@@H]2CC[C@]2(C)C(n3cnc4ccccc43)=CC[C@@H]12.Cl,"mouse, plasma","intravenous, 1 mg/kg",AUC(0-t),44.3 ng·h/mL
CCC[C@@](N)(CO)CCc1ccc(OCCCCCC(C)C)cc1,"mouse, plasma","intraperitoneal, 10 mg/kg",AUC(0-t),1060 nM·h
C[C@]12CC[C@H](n3ccnc3)CC1=CC[C@@H]1[C@@H]2CC[C@]2(C)C(n3cnc4ccccc43)=CC[C@@H]12.Cl,"male CD-1 mouse, plasma","oral, 10 mg/kg",AUC(0-t),22600 ng·h/mL
CN[C@H](CC(C)C)C(=O)N[C@H]1C(=O)N[C@@H](CC(N)=O)C(=O)N[C@H]2C(=O)NC3C(=O)N[C@H](C(=O)N[C@H](C(=O)NCCC[N+](C)(C)C)c4cc(O)cc(O)c4-c4cc3ccc4O)[C@H](O)c3ccc(c(Cl)c3)Oc3cc2cc(c3OC2OC(CO)C(O)[C@H](O)[C@@H]2O[C@H]2CC(C)(NCc3ccc(-c4ccc(Cl)cc4)cc3)[C@H](O)[C@H](C)O2)Oc2ccc(cc2Cl)[C@H]1O (some centres unmarked),"mouse, plasma","intravenous, 10 mg/kg",AUC,4870 mg·min/L
CCN(CC)CCCC[C@H](NC(=O)[C@H](CC(C)C)NC(=O)[C@H](C)NC(=O)[C@H](Cc1ccccc1)NC(=O)c1ccc(C(C)(C)C)cc1)C(=O)N[C@@H](CO)C(=O)OC,"male Swiss mouse, blood","intravenous, 3 mg/kg",AUC(0-t),1890 ng·h/mL
